Among the data in the array DNA melting data of Ke et al. (doi:10.1101/2024.01.08.574731) are folding enthalpy and Tm values, retold here.

Data set [1] is described as follows: folding enthalpy; higher = less favourable; fluorescence melt of hairpins on a sequencing array, two-state fit. To be noted: sodium 0.088 M. A digest of the protocol: (§1)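 In 50 mM Na-HEPES pH 8.0 containing 25 mM NaCl, hairpins from the library on a sequenced MiSeq flow cell were imaged for Cy3 fluorescence at 2.5 °C steps up to 60 °C, with Cy3 and quencher oligos annealed. After normalisation to pre-quench Cy3 and to control constructs, two-state fits with bootstrapping gave melting temperature and folding enthalpy. Four replicates were combined by inverse-variance weighting, and fitted temperatures were shifted up by 9.35 °C to match UV melts.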

The nature of data set [2]: melting temperature; fluorescence melt of hairpins on a sequencing array, two-state fit, raised by 9.35 °C to match UV melts. To be noted: sodium 0.088 M. A digest of the protocol: as §1

Regarding GGAACCCCGAAAGGGTCC (((..(((....)))))), the folding enthalpy in data set [1] was -15.5 kcal/mol. For the same sequence, the Tm in data set [2] amounted to 45.9 °C.

Take GGAACCCGAAAGGGTCC (((.(((....)))))): in data set [1], the folding enthalpy is -15.8 kcal/mol. In addition, the Tm in data set [2] was 59.7 °C.

Consider GGAACCGAAAGGTCGTCC ((((((....)))..))), for which, in data set [1], the folding enthalpy is -10.8 kcal/mol. Further, in data set [2], the Tm amounted to 31.4 °C.

As for GGAACCGAAAGGTGCTCC ((((((....)))..))), the folding enthalpy in data set [1] is -12.5 kcal/mol. The Tm in data set [2] amounted to 38.8 °C.

On to GGAACCGAAAGGTGTCC ((((((....))).))), for which, in data set [1], the folding enthalpy was -17.7 kcal/mol. Moreover, the Tm in data set [2] was found to be 47.5 °C.

With GGAACCGGAAACGATTCC ((((.((....)).)))), the folding enthalpy in data set [1] is -31.3 kcal/mol. Further, in data set [2], the Tm worked out at 42.8 °C.

GGAACGCGAAAGCGCTCC (((.(((....))).))): in data set [1], the folding enthalpy is -28.2 kcal/mol. Also, the Tm in data set [2] was 55.8 °C.

Consider GGAACGGCGAAAGCCTCC (((..(((....)))))), for which the folding enthalpy in data set [1] is -10.3 kcal/mol. The Tm in data set [2] was 31.6 °C.

Take GGAACGGGAAACCATTCC ((((.((....)).)))): the folding enthalpy in data set [1] was -30.2 kcal/mol. Besides, in data set [2], the Tm came to 35.9 °C.

Take GGAACGGGAAACCGTTTC (.(((((....))))).): the folding enthalpy in data set [1] was -24.5 kcal/mol. Further, the Tm in data set [2] turned out to be 49.7 °C.

In the case of GGAACTCGAAAGAGCTCC (((.(((....))).))), the folding enthalpy in data set [1] is -33.9 kcal/mol. The Tm in data set [2] was 48.2 °C.

Consider GGAACTGGAAACAGTTCC (((((((....))))))), for which the folding enthalpy in data set [1] was -42.7 kcal/mol. In addition, the Tm in data set [2] came to 65.7 °C.

For GGAACTGGAAACGGTTTC (.(((.(....).))).), the folding enthalpy in data set [1] is -17.9 kcal/mol. Moreover, the Tm in data set [2] was 30.4 °C.

As for GGAAGACCGAAAGGTTCC (((..(((....)))))), the folding enthalpy in data set [1] is -16 kcal/mol. The Tm in data set [2] worked out at 37.4 °C.

On to GGAAGAGGAAACTCTCCC ((.((((....)))).)), for which the folding enthalpy in data set [1] was -18.2 kcal/mol. Besides, the Tm in data set [2] is 32.9 °C.

For the sequence GGAAGCCGAAAGGCATCC (((.(((....))).))), in data set [1], the folding enthalpy is -21.9 kcal/mol. In data set [2], the Tm turned out to be 56.1 °C.

On to GGAAGCCGAAAGGCGTCC (((.(((....))).))), for which the folding enthalpy in data set [1] was -14.6 kcal/mol. In data set [2], the Tm came to 61.6 °C.

GGAAGCGAAAGCTATTCC ((((((....)))..))): in data set [1], the folding enthalpy was -14.1 kcal/mol. In data set [2], the Tm turned out to be 35.8 °C.

Regarding GGAAGCGAAAGCTCGTCC ((((((....)))..))), the folding enthalpy in data set [1] is -11.6 kcal/mol. Also, the Tm in data set [2] worked out at 29.5 °C.

GGAAGCGAAAGCTGCTCC ((((((....)))..))): the folding enthalpy in data set [1] was -11.8 kcal/mol. Also, in data set [2], the Tm worked out at 37.9 °C.

Turning to GGAAGCGAAAGCTGTCC ((((((....))).))), the folding enthalpy in data set [1] was -14.5 kcal/mol. For the same sequence, in data set [2], the Tm was found to be 47.4 °C.

As to GGAAGCGAAAGCTTATCC ((((((....)))..))), the folding enthalpy in data set [1] was -9.74 kcal/mol. The Tm in data set [2] is 34.6 °C.

On to GGAAGCTCGAAAGAGTCC (((..(((....)))))), for which the folding enthalpy in data set [1] was -11.6 kcal/mol. For the same sequence, in data set [2], the Tm came to 26.2 °C.

As to GGAAGGAAACTTCC (((((....))))), in data set [1], the folding enthalpy was -24.1 kcal/mol. Further, the Tm in data set [2] is 46 °C.

On to GGAAGGACGAAAGTCTCC (((..(((....)))))), for which the folding enthalpy in data set [1] is -12.8 kcal/mol. Also, the Tm in data set [2] worked out at 33.1 °C.

Regarding GGAAGGCGAAAGCCCTCC (((.(((....))).))), the folding enthalpy in data set [1] is -16.8 kcal/mol. Also, in data set [2], the Tm turned out to be 48.7 °C.

Turning to GGAAGGGCGAAAGCCTCC (((..(((....)))))), the folding enthalpy in data set [1] is -11.2 kcal/mol. Also, the Tm in data set [2] was 41.1 °C.

Take GGAAGTCGAAAGACATCC (((.(((....))).))): the folding enthalpy in data set [1] is -25.2 kcal/mol. Further, the Tm in data set [2] came to 48.2 °C.

On to GGAAGTGCGAAAGCATCC (((..(((....)))))), for which the folding enthalpy in data set [1] is -10.6 kcal/mol. Also, the Tm in data set [2] came to 31.3 °C.

As to GGAAGTGGAAACACTTCC (((((((....))))))), the folding enthalpy in data set [1] is -54 kcal/mol. Moreover, the Tm in data set [2] came to 61 °C.
